Results as given in ChEMBL document CHEMBL1154099, “Synthesis and evaluation of in vitro anti-microbial and anti-tubercular activity of 2-styryl benzimidazoles” (2009).
Converted amounts (≈) assume the structure as drawn.

How the values were obtained:
Assay type in all cases: functional
Aspergillus fumigatus = experiment: Antifungal activity against Aspergillus fumigatus after 48 hrs by twofold tube dilution method
Method in brief: (§1)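 Fungi maintained in Sabouraud Dextrose Broth for 48 h at 25 ± 1 °C. Testing by twofold dilution in Sabouraud Dextrose Broth, pH 7.4, with DMSO stocks serially diluted from 125 to 1 µg/ml. Inoculated broth-only tubes served as controls. After 48 h at 25 ± 1 °C, the last tube showing no growth was recorded as the MIC.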

Candida albicans = experiment: Antifungal activity against Candida albicans ATCC 10145 after 48 hrs by twofold tube dilution method; conditions: ATCC 10145, 48 h; method in brief: as §1
Klebsiella pneumoniae = experiment: Antibacterial activity against Klebsiella pneumoniae ATCC 13883 after 18 to 20 hrs by twofold tube dilution method
Method in brief: (§2)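 Bacterial cultures grown 18–24 h at 37 ± 1 °C in Mueller–Hinton Broth. Testing by twofold tube dilution in Mueller–Hinton Broth, pH 7.4. Inoculated broth-only tubes served as controls. MIC taken as the lowest concentration preventing visible growth.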

Staphylococcus aureus = experiment: Antibacterial activity against Staphylococcus aureus ATCC 25923 after 18 to 20 hrs by twofold tube dilution method; method in brief: as §2
[1] = tested on: Mycobacterium tuberculosis; experiment: Antitubercular activity against Mycobacterium tuberculosis H37Rv by microplate alamar blue assay
Method in brief: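 M. tuberculosis H37Rv, with compounds that reached at least 90% inhibition in the primary screen. Serial dilution to lower concentrations, microplate Alamar blue assay. MIC taken as the lowest inhibitory concentration. Streptomycin used as reference.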

Enterococcus faecalis = experiment: Antibacterial activity against Enterococcus faecalis ATCC 29212 after 18 to 20 hrs by twofold tube dilution method; method in brief: as §2
Escherichia coli = experiment: Antibacterial activity against Escherichia coli ATCC 25922 after 18 to 20 hrs by twofold tube dilution method; method in brief: as §2
[2] = tested on: Mycobacterium tuberculosis; experiment: Antitubercular activity against Mycobacterium tuberculosis H37Rv at 7.25 ug/ml by microplate alamar blue assay
Method in brief: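 M. tuberculosis H37Rv (ATCC 27294) in BACTEC 12B medium, broth microdilution with microplate Alamar blue read-out. Primary screen at a single concentration of 7.25 µg/ml. Result expressed as percent inhibition.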

Row | SMILES | MIC (Aspergillus fumigatus) | MIC (Candida albicans) | MIC (Klebsiella pneumoniae) | MIC (Staphylococcus aureus) | MIC [1] | MIC (Enterococcus faecalis) | MIC (Escherichia coli) | inhibition at 7.25 µg/mL [2]
1 | Brc1ccc2[nH]c(/C=C/c3ccc4c(c3)OCO4)nc2c1 | 31.2 µg/mL (≈ 91.1 µM) | 31.2 µg/mL (≈ 91.1 µM) | 16.1 µg/mL (≈ 47 µM) | 8 µg/mL (≈ 23.3 µM) | > 75 µg/mL | 31.2 µg/mL (≈ 91.1 µM) | 31.2 µg/mL (≈ 91.1 µM) | 
2 | OC(Cn1cncn1)(Cn1cncn1)c1ccc(F)cc1F [FLUCONAZOLE] | 2 µg/mL (≈ 6.53 µM) | 2 µg/mL (≈ 6.53 µM) |  |  |  |  |  | 
3 | COc1ccc(/C=C/c2nc3cc([N+](=O)[O-])ccc3[nH]2)cc1OC | 31.2 µg/mL (≈ 96.1 µM) | 16.1 µg/mL (≈ 49.6 µM) | 16.1 µg/mL (≈ 49.6 µM) | 31.2 µg/mL (≈ 96.1 µM) | > 75 µg/mL | 31.2 µg/mL (≈ 96.1 µM) | 31.2 µg/mL (≈ 96.1 µM) | 
4 | O=[N+]([O-])c1ccc2[nH]c(/C=C/c3ccccc3)nc2c1 | 16.1 µg/mL (≈ 60.8 µM) | 16.1 µg/mL (≈ 60.8 µM) | 4 µg/mL (≈ 15.1 µM) | 8 µg/mL (≈ 30.2 µM) | > 75 µg/mL | 31.2 µg/mL (≈ 118 µM) | 31.2 µg/mL (≈ 118 µM) | 
5 | O=[N+]([O-])c1ccc2[nH]c(/C=C/c3ccc(Cl)cc3Cl)nc2c1 | 31.2 µg/mL (≈ 93.5 µM) | 16.1 µg/mL (≈ 48.2 µM) | 62.5 µg/mL (≈ 187 µM) | 31.2 µg/mL (≈ 93.5 µM) | > 75 µg/mL | 31.2 µg/mL (≈ 93.5 µM) | 62.5 µg/mL (≈ 187 µM) | 45%
6 | Cc1ccc(/C=C/c2nc3cc(Br)ccc3[nH]2)cc1 | 8 µg/mL (≈ 25.5 µM) | 4 µg/mL (≈ 12.8 µM) | 8 µg/mL (≈ 25.5 µM) | 31.2 µg/mL (≈ 99.8 µM) | > 75 µg/mL | 31.2 µg/mL (≈ 99.8 µM) | 16 µg/mL (≈ 51.1 µM) | 63%
7 | O=C(O)c1cn(C2CC2)c2cc(N3CCNCC3)c(F)cc2c1=O [CIPROFLOXACIN] |  |  | 0.19 µg/mL (≈ 0.573 µM) | 0.78 µg/mL (≈ 2.35 µM) |  | 0.7 µg/mL (≈ 2.11 µM) |  | 
8 | COc1ccc(/C=C/c2nc3cc(Br)ccc3[nH]2)cc1OC | 2 µg/mL (≈ 5.57 µM) | 1 µg/mL (≈ 2.78 µM) | 8 µg/mL (≈ 22.3 µM) | 2 µg/mL (≈ 5.57 µM) | > 75 µg/mL | 2 µg/mL (≈ 5.57 µM) | 31.2 µg/mL (≈ 87 µM) | 54%
9 | O=[N+]([O-])c1ccc2[nH]c(/C=C/c3ccc4c(c3)OCO4)nc2c1 | 16.1 µg/mL (≈ 52.1 µM) | 16.1 µg/mL (≈ 52.1 µM) | 62.5 µg/mL (≈ 202 µM) | 31.2 µg/mL (≈ 101 µM) | > 75 µg/mL | 31.2 µg/mL (≈ 101 µM) | 31.2 µg/mL (≈ 101 µM) | 
10 | CN[C@@H]1[C@H](O[C@H]2[C@H](O[C@H]3[C@H](O)[C@@H](O)[C@H](N=C(N)N)[C@@H](O)[C@@H]3N=C(N)N)O[C@@H](C)[C@]2(O)C=O)O[C@@H](CO)[C@H](O)[C@H]1O [STREPTOMYCIN] |  |  |  |  |  |  |  | 100%
11 | Clc1ccc(/C=C/c2nc3cc(Br)ccc3[nH]2)c(Cl)c1 | 16.1 µg/mL (≈ 43.8 µM) | 31.2 µg/mL (≈ 84.9 µM) | 2 µg/mL (≈ 5.43 µM) | 16.1 µg/mL (≈ 43.8 µM) | > 75 µg/mL | 8 µg/mL (≈ 21.7 µM) | 31.2 µg/mL (≈ 84.9 µM) | 76%
12 | O=[N+]([O-])c1ccc2[nH]c(/C=C/c3cccc(O)c3)nc2c1 | 62.5 µg/mL (≈ 222 µM) | 31.2 µg/mL (≈ 111 µM) | 31.2 µg/mL (≈ 111 µM) | 4 µg/mL (≈ 14.2 µM) | > 75 µg/mL | 31.2 µg/mL (≈ 111 µM) | 31.2 µg/mL (≈ 111 µM) | 
13 | Cc1ccc(/C=C/c2nc3cc([N+](=O)[O-])ccc3[nH]2)cc1 | 31.2 µg/mL (≈ 112 µM) | 31.2 µg/mL (≈ 112 µM) | 16.1 µg/mL (≈ 57.7 µM) | 4 µg/mL (≈ 14.3 µM) | > 75 µg/mL | 16.1 µg/mL (≈ 57.7 µM) | 62.5 µg/mL (≈ 224 µM) | 
14 | Brc1ccc2[nH]c(/C=C/c3ccccc3)nc2c1 | 8 µg/mL (≈ 26.7 µM) | 8 µg/mL (≈ 26.7 µM) | 31.2 µg/mL (≈ 104 µM) | 2 µg/mL (≈ 6.69 µM) | > 75 µg/mL | 16.1 µg/mL (≈ 53.9 µM) | 16.1 µg/mL (≈ 53.9 µM) | 83%
15 | Oc1cccc(/C=C/c2nc3cc(Br)ccc3[nH]2)c1 | 8 µg/mL (≈ 25.4 µM) | 4 µg/mL (≈ 12.7 µM) | 4 µg/mL (≈ 12.7 µM) | 1 µg/mL (≈ 3.17 µM) | > 75 µg/mL | 1 µg/mL (≈ 3.17 µM) | 4 µg/mL (≈ 12.7 µM) | 
